Reference: ChEMBL document CHEMBL5724801, “EUbOPEN Chemogenomics Library - Multiplex” (2024)
Several values for one entry are separate records, joined by “and”; a condition that tells them apart may be missing. Equal values may be shown once.

Tested on: HEK-293T
Experiment: Multiplex assay against HEK293T
Format: toxicity, cell-based
Conditions: human
Procedure, shortened: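 Tubulin, mitochondrial-mass and membrane-permeability phenotypes are per cents of healthy-nucleus cells. Cells were gated by CellPathfinder machine learning into Hoechst high-intensity objects or normal cells, normal cells into healthy, pyknosed or fragmented nuclei, and pyknosed cells into mitotic or apoptotic. Before that, live cells stained at seeding with Hoechst33342, BioTracker Green Microtubule Cytoskeleton Dye, MitoTracker Red and Annexin V Alexa Fluor 680 were imaged on a CQ1 microscope at 37°C and 5% CO2 after compound addition.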

[1] = 12 h, 1 µM, compound concentration 1 uM
[2] = 12 h, 10 µM, compound concentration 10 uM
[3] = 24 h, 1 µM, compound concentration 1 uM
[4] = 24 h, 10 µM, compound concentration 10 uM
[5] = 48 h, 1 µM, compound concentration 1 uM
[6] = 48 h, 10 µM, compound concentration 10 uM

For `COC(c1ccccc1)(c1ccccc1)[C@H](Oc1nc(C)cc(C)n1)C(=O)O` [AMBRISENTAN], the “Population Apoptotic (%)” value [1] was 38%, the “Population Fragmented Nuclei (%)” value [1] was 7% and the “Population Healthy Nuclei (%)” value [1] was 75% and 81%. For the same compound, the “Population Hoechst High Intensity Objects (%)” value [1] was 6% and 11%, the “Population Membrane Permeable-Phenotype (%)” value [1] was 0% and the “Population Mitochondria Different-Phenotype (%)” value [1] was 53% and 63%. For the same compound, the “Population Mitotic Cells (%)” value [1] was 61%, the “Population Normal (%)” value [1] was 93% and 88% and the “Population Pyknosed Nuclei (%)” value [1] was 16% and 10%. For the same compound, the “Population Tubulin-Different-Phenotype (%)” value [1] was 30% and 23%, the “Total Cell Count” value [1] was 249 and 326 and the “Population Apoptotic (%)” value [2] was 33% and 56%. The “Population Fragmented Nuclei (%)” value [2] was 8% and 5%, the “Population Healthy Nuclei (%)” value [2] was 76% and 80% and the “Population Hoechst High Intensity Objects (%)” value [2] was 6% and 13%. For the same compound, the “Population Membrane Permeable-Phenotype (%)” value [2] was 0%, the “Population Mitochondria Different-Phenotype (%)” value [2] was 47% and 57% and the “Population Mitotic Cells (%)” value [2] was 66% and 43%. For the same compound, the “Population Normal (%)” value [2] was 93% and 86%, the “Population Pyknosed Nuclei (%)” value [2] was 15% and 14% and the “Population Tubulin-Different-Phenotype (%)” value [2] was 23% and 18%. The “Total Cell Count” value [2] was 383 and 262, the “Population Apoptotic (%)” value [3] was 37% and 43% and the “Population Fragmented Nuclei (%)” value [3] was 9%. The “Population Healthy Nuclei (%)” value [3] was 76% and 82%, the “Population Hoechst High Intensity Objects (%)” value [3] was 4% and 7% and the “Population Membrane Permeable-Phenotype (%)” value [3] was 1% and 0%. The “Population Mitochondria Different-Phenotype (%)” value [3] was 30% and 39%, the “Population Mitotic Cells (%)” value [3] was 62% and 56% and the “Population Normal (%)” value [3] was 95% and 92%. The “Population Pyknosed Nuclei (%)” value [3] was 14% and 8%, the “Population Tubulin-Different-Phenotype (%)” value [3] was 19% and 16% and the “Total Cell Count” value [3] was 313 and 404. For the same compound, the “Population Apoptotic (%)” value [4] was 30% and 44%, the “Population Fragmented Nuclei (%)” value [4] was 10% and 8% and the “Population Healthy Nuclei (%)” value [4] was 73% and 78%. The “Population Hoechst High Intensity Objects (%)” value [4] was 4% and 12%, the “Population Membrane Permeable-Phenotype (%)” value [4] was 0% and the “Population Mitochondria Different-Phenotype (%)” value [4] was 34% and 41%. The “Population Mitotic Cells (%)” value [4] was 69% and 55%, the “Population Normal (%)” value [4] was 95% and 87% and the “Population Pyknosed Nuclei (%)” value [4] was 15% and 12%. The “Population Tubulin-Different-Phenotype (%)” value [4] was 18% and 17%, the “Total Cell Count” value [4] was 441 and 318 and the “Population Apoptotic (%)” value [5] was 27% and 40%. The “Population Fragmented Nuclei (%)” value [5] was 17% and 12%, the “Population Healthy Nuclei (%)” value [5] was 72% and 80% and the “Population Hoechst High Intensity Objects (%)” value [5] was 2% and 3%. For the same compound, the “Population Membrane Permeable-Phenotype (%)” value [5] was 3% and 0%, the “Population Mitochondria Different-Phenotype (%)” value [5] was 22% and 23% and the “Population Mitotic Cells (%)” value [5] was 72% and 59%. For the same compound, the “Population Normal (%)” value [5] was 97% and 96%, the “Population Pyknosed Nuclei (%)” value [5] was 10% and 7% and the “Population Tubulin-Different-Phenotype (%)” value [5] was 13% and 10%. For the same compound, the “Total Cell Count” value [5] was 600 and 605, the “Population Apoptotic (%)” value [6] was 26% and 53% and the “Population Fragmented Nuclei (%)” value [6] was 14%. The “Population Healthy Nuclei (%)” value [6] was 77% and 79%, the “Population Hoechst High Intensity Objects (%)” value [6] was 2% and 7% and the “Population Membrane Permeable-Phenotype (%)” value [6] was 1% and 0%. For the same compound, the “Population Mitochondria Different-Phenotype (%)” value [6] was 18% and 27%, the “Population Mitotic Cells (%)” value [6] was 73% and 46% and the “Population Normal (%)” value [6] was 97% and 92%. The “Population Pyknosed Nuclei (%)” value [6] was 8% and 5%, the “Population Tubulin-Different-Phenotype (%)” value [6] was 13% and 15% and the “Total Cell Count” value [6] was 711 and 480.

`O=C(Nc1c[nH]nc1-c1nc2cc(CN3CCOCC3)ccc2[nH]1)NC1CC1` [AT-9283] was tested, and the “Population Apoptotic (%)” value [1] was 12.17% and 7.08%, the “Population Fragmented Nuclei (%)” value [1] was 0.89% and 3.5% and the “Population Healthy Nuclei (%)” value [1] was 48% and 17.48%. For the same compound, the “Population Hoechst High Intensity Objects (%)” value [1] was 0%, the “Population Membrane Permeable-Phenotype (%)” value [1] was 0.93% and 0% and the “Population Mitotic Cells (%)” value [1] was 87.83% and 92.92%. The “Population Normal (%)” value [1] was 100%, the “Population Pyknosed Nuclei (%)” value [1] was 51.11% and 79.02% and the “Total Cell Count” value [1] was 225 and 143. The “Population Apoptotic (%)” value [2] was 9.66% and 13.57%, the “Population Fragmented Nuclei (%)” value [2] was 1.6% and 0.63% and the “Population Healthy Nuclei (%)” value [2] was 28% and 10.76%. For the same compound, the “Population Hoechst High Intensity Objects (%)” value [2] was 0%, the “Population Membrane Permeable-Phenotype (%)” value [2] was 0% and 11.76% and the “Population Mitotic Cells (%)” value [2] was 90.34% and 86.43%. For the same compound, the “Population Normal (%)” value [2] was 100%, the “Population Pyknosed Nuclei (%)” value [2] was 70.4% and 88.61% and the “Population Tubulin-Different-Phenotype (%)” value [2] was 20% and 35.29%. The “Total Cell Count” value [2] was 250 and 158, the “Population Apoptotic (%)” value [3] was 21.74% and 12.8% and the “Population Fragmented Nuclei (%)” value [3] was 4.26% and 2.61%. The “Population Hoechst High Intensity Objects (%)” value [3] was 0.35% and 0%, the “Population Membrane Permeable-Phenotype (%)” value [3] was 0% and 4.17% and the “Population Mitochondria Different-Phenotype (%)” value [3] was 18.06% and 0%. The “Population Mitotic Cells (%)” value [3] was 78.26% and 87.2%, the “Population Normal (%)” value [3] was 99.65% and 100% and the “Population Pyknosed Nuclei (%)” value [3] was 40.78% and 81.7%. The “Population Tubulin-Different-Phenotype (%)” value [3] was 17.42% and 16.67%, the “Total Cell Count” value [3] was 283 and 153 and the “Population Apoptotic (%)” value [4] was 24.17% and 28.99%. For the same compound, the “Population Fragmented Nuclei (%)” value [4] was 0.37% and 0.67%, the “Population Hoechst High Intensity Objects (%)” value [4] was 0.37% and 0% and the “Population Membrane Permeable-Phenotype (%)” value [4] was 1.79% and 0%. The “Population Mitotic Cells (%)” value [4] was 75.83% and 71.01%, the “Population Normal (%)” value [4] was 99.63% and 100% and the “Population Pyknosed Nuclei (%)” value [4] was 78.73% and 92.62%. The “Population Tubulin-Different-Phenotype (%)” value [4] was 33.93% and 40%, the “Total Cell Count” value [4] was 269 and 149 and the “Population Apoptotic (%)” value [5] was 44.44% and 22.06%. For the same compound, the “Population Fragmented Nuclei (%)” value [5] was 2.23% and 0%, the “Population Healthy Nuclei (%)” value [5] was 80.17% and 46.03% and the “Population Hoechst High Intensity Objects (%)” value [5] was 0% and 0.79%. The “Population Membrane Permeable-Phenotype (%)” value [5] was 3.83% and 1.72%, the “Population Mitochondria Different-Phenotype (%)” value [5] was 49.13% and 22.41% and the “Population Mitotic Cells (%)” value [5] was 55.56% and 77.94%. For the same compound, the “Population Normal (%)” value [5] was 100% and 99.21%, the “Total Cell Count” value [5] was 358 and 127 and the “Population Apoptotic (%)” value [6] was 52.36% and 56.2%. The “Population Fragmented Nuclei (%)” value [6] was 1.67% and 2.67%, the “Population Hoechst High Intensity Objects (%)” value [6] was 0.83% and 0% and the “Population Membrane Permeable-Phenotype (%)” value [6] was 0%. The “Population Mitochondria Different-Phenotype (%)” value [6] was 88.89% and 55.56%, the “Population Mitotic Cells (%)” value [6] was 47.64% and 43.8% and the “Population Normal (%)” value [6] was 99.17% and 100%. For the same compound, the “Population Pyknosed Nuclei (%)” value [6] was 79.58% and 91.33%, the “Population Tubulin-Different-Phenotype (%)” value [6] was 24.44% and 55.56% and the “Total Cell Count” value [6] was 242 and 150.
